Values after ≈ are worked out from the molar mass of the structure shown.
What was measured:
Staphylococcus aureus [1] = experiment: Antibacterial activity against methicillin-resistant Staphylococcus aureus LMP 805 after 30 mins by microbroth dilution method; type: functional
Summary of the method: (§1)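 Microbroth dilution MIC, done in three independent repeats. After incubation, 0.2 mg/mL p-iodonitrotetrazolium chloride was added and plates were held at 37 °C for 30 min. Viable cells reduce the yellow dye to pink.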

Escherichia coli [2] = experiment: Antibacterial activity against beta lactamase positive Escherichia coli LMP 701 after 30 mins by microbroth dilution method; type: functional
Summary of the method: (§2)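 Microbroth dilution, run three times. After incubation, 0.2 mg/mL p-iodonitrotetrazolium chloride was added and plates were held 30 min at 37 °C. Viable cells reduce the yellow dye to pink. MIC is the lowest concentration that prevented the colour change and gave complete growth inhibition.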

Shigella dysenteriae [3] = experiment: Antibacterial activity against beta lactamase positive Shigella dysenteriae LMP 606 after 30 mins by microbroth dilution method; type: functional; summary of the method: as §1
Klebsiella pneumoniae [4] = experiment: Antibacterial activity against beta ampicillin resistant Klebsiella pneumoniae LMP 803 after 30 mins by microbroth dilution method; type: functional; summary of the method: as §1
Pseudomonas aeruginosa [5] = experiment: Antibacterial activity against beta carbenicillin resistant Pseudomonas aeruginosa LMP 804 after 30 mins by microbroth dilution method; type: functional; summary of the method: as §1
Salmonella enterica [6] = experiment: Antibacterial activity against chloramphenicol-resistant Salmonella typhi LMP 706 after 30 mins by microbroth dilution method; type: functional, Salmonella enterica subsp. enterica serovar Typhi; summary of the method: as §1
Citrobacter freundii [7] = experiment: Antibacterial activity against chloramphenicol-resistant Citrobacter freundii LMP 802 after 30 mins by microbroth dilution method; type: functional; summary of the method: as §1
Candida albicans [8] = experiment: Antifungal activity against Candida albicans LMP 709U […] by microbroth dilution method; type: functional; summary of the method: as §2
Microsporum audouinii [9] = experiment: Antifungal activity against Microsporum audouinii LMP 725D after 30 mins by microbroth dilution method; type: functional; summary of the method: as §2
Staphylococcus aureus [10] = experiment: Antibacterial activity against methicillin-resistant Staphylococcus aureus LMP 805 after 24 hrs by microbroth dilution method; type: functional
Summary of the method: (§3)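 For MMC, wells with no colour change after the INT step of the microbroth dilution assay were subcultured onto MHA agar and incubated at 37 °C for 24 h. MMC is the lowest concentration giving no growth after subculture. The assay was repeated three times.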

Escherichia coli [11] = experiment: Antibacterial activity against beta lactamase positive Escherichia coli LMP 701 after 24 hrs by microbroth dilution method; type: functional
Summary of the method: (§4)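 Minimal microbicidal concentration taken after the microbroth dilution MIC assay. MMC is the lowest concentration giving no growth after subculture.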

Shigella dysenteriae [12] = experiment: Antibacterial activity against beta lactamase positive Shigella dysenteriae LMP 606 after 24 hrs by microbroth dilution method; type: functional; summary of the method: as §3
Klebsiella pneumoniae [13] = experiment: Antibacterial activity against beta ampicillin resistant Klebsiella pneumoniae LMP 803 after 24 hrs by microbroth dilution method; type: functional; summary of the method: as §3
Pseudomonas aeruginosa [14] = experiment: Antibacterial activity against beta carbenicillin resistant Pseudomonas aeruginosa LMP 804 after 24 hrs by microbroth dilution method; type: functional; summary of the method: as §3
Candida albicans [15] = experiment: Antifungal activity against Candida albicans LMP 709U after 24 hrs by microbroth dilution method; type: functional; summary of the method: as §4
Microsporum audouinii [16] = experiment: Antifungal activity against Microsporum audouinii LMP 725D after 24 hrs by microbroth dilution method; type: functional; summary of the method: as §4
Salmonella enterica [17] = experiment: Antibacterial activity against chloramphenicol-resistant Salmonella typhi LMP 706 after 24 hrs by microbroth dilution method; type: functional, Salmonella enterica subsp. enterica serovar Typhi; summary of the method: as §3
Citrobacter freundii [18] = experiment: Antibacterial activity against chloramphenicol-resistant Citrobacter freundii LMP 802 after 24 hrs by microbroth dilution method; type: functional; summary of the method: as §3
[19] = Salmonella enterica subsp. enterica serovar Typhi

Compound | MIC (Staphylococcus aureus [1]; LMP 805, 0.5 h) [mg/L] | MIC (Escherichia coli [2]; LMP 701, 0.5 h) [mg/L] | MIC (Shigella dysenteriae [3]; LMP 606, 0.5 h) [mg/L] | MIC (Klebsiella pneumoniae [4]; LMP 803, 0.5 h) [mg/L] | MIC (Pseudomonas aeruginosa [5]; LMP 804, 0.5 h) [mg/L] | MIC (Salmonella enterica [6]; LMP 706, 0.5 h) [mg/L] | MIC (Citrobacter freundii [7]; LMP 802, 0.5 h) [mg/L] | MIC (Candida albicans [8]) [mg/L] | MIC (Microsporum audouinii [9]; 0.5 h) [mg/L] | MMC (Staphylococcus aureus [10]) [µg/mL] | MMC (Escherichia coli [11]) [µg/mL] | MMC (Shigella dysenteriae [12]) [µg/mL] | MMC (Klebsiella pneumoniae [13]) [µg/mL] | MMC (Pseudomonas aeruginosa [14]) [µg/mL] | MMC (Candida albicans [15]) [µg/mL] | MMC (Microsporum audouinii [16]) [µg/mL] | MMC (Citrobacter freundii [18]) [µg/mL] | further results
COc1cc2c(cc1OC)[C@H](c1ccc(O)cc1)[C@@H](C)C(C)=C2 [PYCNANTHULIGNENE A] | 9.76 (≈ 31.4 µM) | 19.5 (≈ 62.8 µM) | 39.1 (≈ 126 µM) | 78.1 (≈ 252 µM) | 78.1 (≈ 252 µM) | 19.5 (≈ 62.9 µM) | 39.1 (≈ 126 µM) | 19.5 (≈ 62.9 µM) | 39.1 (≈ 126 µM) | 19.53 | 39.1 | 78.1 | >78.12 | >78.12 | 39.06 | 78.12 | – | –
COc1ccc(-c2c(C)c(C)cc3cc4c(cc23)OCO4)cc1 [PYCNANTHULIGNENE C] | 19.5 (≈ 63.7 µM) | 19.5 (≈ 63.7 µM) | 39.1 (≈ 128 µM) | 78.1 (≈ 255 µM) | > 78.1 | 39.1 (≈ 127 µM) | 39.1 (≈ 127 µM) | 19.5 (≈ 63.7 µM) | 39.1 (≈ 127 µM) | 39.1 | 78.1 | >78.1 | >78.1 | >78.12 | 39.06 | 78.1 | 78.12 | MMC (Salmonella enterica [17]): 78.12 µg/mL
GENTAMICIN | – | – | – | – | – | – | – | – | – | – | – | – | – | – | – | – | – | MIC (Staphylococcus aureus [1]): 4.88 mg/L; MIC (Escherichia coli [2]): 4.88 mg/L; MIC (Shigella dysenteriae [3]): 4.88 mg/L; MIC (Klebsiella pneumoniae [4]): 19.5 mg/L; MIC (Pseudomonas aeruginosa [5]): > 9.76 mg/L; MIC (Salmonella enterica [6]; [19]): 9.76 mg/L; MIC (Citrobacter freundii [7]): 4.88 mg/L; MIC (Microsporum audouinii [9]): 4.88 mg/L
NYSTATIN | – | – | – | – | – | – | – | – | – | – | 9.8 | 9.8 | 19.5 | 19.5 | 9.8 | 9.8 | 9.8 | MMC (Salmonella enterica [17]; [19]): 19.5 µg/mL
